Results reported in ChEMBL document CHEMBL1138525 (J Med Chem, 2009).

What was measured:
P2Y purinoceptor 2 [1] = molecular target: P2Y purinoceptor 2 (Homo sapiens, UniProt P41231, S296A); assay: Agonist activity at N-terminal HA epitope-tagged human P2Y2 receptor S296A mutant expressed in human 1321N1 cells assessed as increase in intracellular calcium level; type: functional, cell-based
Procedure, shortened: (§1)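 Retrovirally transduced stable 1321N1 astrocytoma lines (wild-type lines of differing expression, or mutants) in suspension, loaded with Oregon Green BAPTA-1/AM for 1 h at room temperature. Cells were plated at 150000 per well in Krebs-HEPES pH 7.4 and held 20 min at 28 °C in the dark.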

[2] = test system: P2Y purinoceptor 2 (Homo sapiens), P41231 [UNDEFINED MUTATION]; assay: Ratio of EC50 for N-terminal HA epitope-tagged human P2Y2 receptor R177A_R180A double mutant to EC50 for wild type 4 human P2Y2 receptor
P2Y purinoceptor 2 [3] = molecular target: P2Y purinoceptor 2 (Homo sapiens, UniProt P41231, Y198A); assay: Agonist activity at N-terminal HA epitope-tagged human P2Y2 receptor Y198A mutant expressed in human 1321N1 cells assessed as increase in intracellular calcium level; type: functional, cell-based
Procedure, shortened: (§2)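 1321N1 astrocytoma cells stably expressing mutant receptor (retroviral transfection, G418 selection), loaded with Oregon Green BAPTA-1/AM in Krebs-HEPES pH 7.4 for 1 h at room temperature. Plated at 150000 cells/well and held 20 min at 28 °C in the dark. Efficacy relative to 100 µM carbachol.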

[4] = test system: P2Y purinoceptor 2 (Homo sapiens), P41231 [UNDEFINED MUTATION]; assay: Ratio of EC50 for N-terminal HA epitope-tagged human P2Y2 receptor Y118A mutant to EC50 for wild type 3 human P2Y2 receptor
P2Y purinoceptor 2 [5] = molecular target: P2Y purinoceptor 2 (Homo sapiens, UniProt P41231, Y114A); assay: Agonist activity at N-terminal HA epitope-tagged human P2Y2 receptor Y114A mutant expressed in human 1321N1 cells assessed as increase in intracellular calcium level; type: functional, cell-based; procedure, shortened: as §2
P2Y purinoceptor 2 [6] = molecular target: P2Y purinoceptor 2 (Homo sapiens, UniProt P41231, R272A); assay: Agonist activity at N-terminal HA epitope-tagged human P2Y2 receptor R272A mutant expressed in human 1321N1 cells assessed as increase in intracellular calcium level; type: functional, cell-based; procedure, shortened: as §2
P2Y purinoceptor 2 [7] = molecular target: T1, P2Y purinoceptor 2 (Homo sapiens, UniProt P41231); assay: Agonist activity at N-terminal HA epitope-tagged wild type 3 human P2Y2 receptor expressed in human 1321N1 cells assessed as increase in intracellular calcium level relative to carbachol; type: functional, cell-based
Procedure, shortened: as §1, with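 “dark. Agonist was then injected, with fluorescence read at ex 485/em 520 nm for 60 × 0.4 s.” for “dark.”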

P2Y purinoceptor 2 [8] = molecular target: T1, P2Y purinoceptor 2; assay: Agonist activity at N-terminal HA epitope-tagged wild type 4 human P2Y2 receptor expressed in human 1321N1 cells assessed as increase in intracellular calcium level relative to carbachol; type: functional, cell-based
Procedure, shortened: as §1, with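 “dark. Agonist was then injected, with fluorescence read at ex 485/em 520 nm for 60 × 0.4 s.” for “dark.”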

P2Y purinoceptor 2 [9] = molecular target: T1, P2Y purinoceptor 2; assay: Agonist activity at N-terminal HA epitope-tagged wild type human P2Y2 receptor expressed in human 1321N1 cells assessed as increase in intracellular calcium level; type: functional, cell-based
Procedure, shortened: as §1, with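 “dark. Agonist was then injected, with fluorescence read at ex 485/em 520 nm for 60 × 0.4 s.” for “dark.”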

[10] = test system: P2Y purinoceptor 2 (Homo sapiens), P41231 [Y118A]; assay: Agonist activity at N-terminal HA epitope-tagged human P2Y2 receptor Y118A mutant expressed in human 1321N1 cells assessed as increase in intracellular calcium level relative to carbachol; type: functional, cell-based
Procedure, shortened: as §1, with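 “dark. Agonist was then injected, with fluorescence read at ex 485/em 520 nm for 60 × 0.4 s.” for “dark.”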

[11] = test system: P2Y purinoceptor 2 (Homo sapiens), P41231 [R177A,R180A]; assay: Agonist activity at N-terminal HA epitope-tagged human P2Y2 receptor R177A_R180A double mutant expressed in human 1321N1 cells assessed as increase in intracellular calcium level relative to carbachol; type: functional, cell-based
Procedure, shortened: as §1, with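 “dark. Agonist was then injected, with fluorescence read at ex 485/em 520 nm for 60 × 0.4 s.” for “dark.”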

[12] = test system: P2Y purinoceptor 2 (Homo sapiens), P41231 [Y114A]; assay: Agonist activity at N-terminal HA epitope-tagged human P2Y2 receptor Y114A mutant expressed in human 1321N1 cells assessed as increase in intracellular calcium level relative to carbachol; type: functional, cell-based
Procedure, shortened: as §1, with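 “dark. Agonist was then injected, with fluorescence read at ex 485/em 520 nm for 60 × 0.4 s.” for “dark.”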

[13] = test system: P2Y purinoceptor 2 (Homo sapiens), P41231 [UNDEFINED MUTATION]; assay: Ratio of EC50 for N-terminal HA epitope-tagged human P2Y2 receptor C278S mutant to EC50 for wild type 3 human P2Y2 receptor
[14] = test system: P2Y purinoceptor 2 (Homo sapiens), P41231 [UNDEFINED MUTATION]; assay: Ratio of EC50 for N-terminal HA epitope-tagged human P2Y2 receptor Y114A mutant to EC50 for wild type 3 human P2Y2 receptor
Procedure, shortened: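 HA-tagged receptors (wild type or mutant) were stably expressed in 1321N1 astrocytoma cells via retrovirus. Cells were loaded with Oregon Green BAPTA-1/AM in Krebs-HEPES pH 7.4, then kept 20 min at 28 °C before agonist injection. Fluorescence was read at 520 nm (excitation 485 nm). […] Each mutant was compared with the wild-type line of similar expression.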

P2Y purinoceptor 2 [15] = molecular target: P2Y purinoceptor 2 (Homo sapiens, UniProt P41231, Y118A); assay: Agonist activity at N-terminal HA epitope-tagged human P2Y2 receptor Y118A mutant expressed in human 1321N1 cells assessed as increase in intracellular calcium level; type: functional, cell-based; procedure, shortened: as §2
P2Y purinoceptor 2 [16] = molecular target: P2Y purinoceptor 2 (Homo sapiens, UniProt P41231, R180A); assay: Agonist activity at N-terminal HA epitope-tagged human P2Y2 receptor R180A mutant expressed in human 1321N1 cells assessed as increase in intracellular calcium level; type: functional, cell-based; procedure, shortened: as §2
P2Y purinoceptor 2 [17] = molecular target: P2Y purinoceptor 2 (Homo sapiens, UniProt P41231, R177A/R180A); assay: Agonist activity at N-terminal HA epitope-tagged human P2Y2 receptor R177A_R180A double mutant expressed in human 1321N1 cells assessed as increase in intracellular calcium level; type: functional, cell-based; procedure, shortened: as §2
[18] = test system: P2Y purinoceptor 2 (Homo sapiens), P41231 [R177A]; assay: Agonist activity at N-terminal HA epitope-tagged human P2Y2 receptor R177A mutant expressed in human 1321N1 cells assessed as increase in intracellular calcium level relative to carbachol; type: functional, cell-based
Procedure, shortened: as §1, with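 “dark. Agonist was then injected, with fluorescence read at ex 485/em 520 nm for 60 × 0.4 s.” for “dark.”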

P2Y purinoceptor 2 [19] = molecular target: P2Y purinoceptor 2 (Homo sapiens, UniProt P41231, R177A); assay: Agonist activity at N-terminal HA epitope-tagged human P2Y2 receptor R177A mutant expressed in human 1321N1 cells assessed as increase in intracellular calcium level; type: functional, cell-based; procedure, shortened: as §2
P2Y purinoceptor 2 [20] = molecular target: T1, P2Y purinoceptor 2; assay: Agonist activity at N-terminal HA epitope-tagged wild type 3 human P2Y2 receptor expressed in human 1321N1 cells assessed as increase in intracellular calcium level; type: functional, cell-based; procedure, shortened: as §1
P2Y purinoceptor 2 [21] = molecular target: P2Y purinoceptor 2 (Homo sapiens, UniProt P41231, C278S); assay: Agonist activity at N-terminal HA epitope-tagged human P2Y2 receptor C278S mutant expressed in human 1321N1 cells assessed as increase in intracellular calcium level; type: functional, cell-based; procedure, shortened: as §2
[22] = test system: P2Y purinoceptor 2 (Homo sapiens), P41231 [S296A]; assay: Agonist activity at N-terminal HA epitope-tagged human P2Y2 receptor S296A mutant expressed in human 1321N1 cells assessed as increase in intracellular calcium level relative to carbachol; type: functional, cell-based
Procedure, shortened: as §1, with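 “dark. Agonist was then injected, with fluorescence read at ex 485/em 520 nm for 60 × 0.4 s.” for “dark.”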

[23] = test system: P2Y purinoceptor 2 (Homo sapiens), P41231 [Y198A]; assay: Agonist activity at N-terminal HA epitope-tagged human P2Y2 receptor Y198A mutant expressed in human 1321N1 cells assessed as increase in intracellular calcium level relative to carbachol; type: functional, cell-based
Procedure, shortened: as §1, with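 “dark. Agonist was then injected, with fluorescence read at ex 485/em 520 nm for 60 × 0.4 s.” for “dark.”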

[24] = test system: P2Y purinoceptor 2 (Homo sapiens), P41231 [R180A]; assay: Agonist activity at N-terminal HA epitope-tagged human P2Y2 receptor R180A mutant expressed in human 1321N1 cells assessed as increase in intracellular calcium level relative to carbachol; type: functional, cell-based
Procedure, shortened: as §1, with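 “dark. Agonist was then injected, with fluorescence read at ex 485/em 520 nm for 60 × 0.4 s.” for “dark.”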

P2Y purinoceptor 2 [25] = molecular target: P2Y purinoceptor 2 (Homo sapiens, UniProt P41231, R194H); assay: Agonist activity at N-terminal HA epitope-tagged human P2Y2 receptor R194H mutant expressed in human 1321N1 cells assessed as increase in intracellular calcium level; type: functional, cell-based; procedure, shortened: as §2
[26] = test system: P2Y purinoceptor 2 (Homo sapiens), P41231 [R194H]; assay: Agonist activity at N-terminal HA epitope-tagged human P2Y2 receptor R194H mutant expressed in human 1321N1 cells assessed as increase in intracellular calcium level relative to carbachol; type: functional, cell-based
Procedure, shortened: as §1, with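 “dark. Agonist was then injected, with fluorescence read at ex 485/em 520 nm for 60 × 0.4 s.” for “dark.”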

[27] = test system: P2Y purinoceptor 2 (Homo sapiens), P41231 [C278S]; assay: Agonist activity at N-terminal HA epitope-tagged human P2Y2 receptor C278S mutant expressed in human 1321N1 cells assessed as increase in intracellular calcium level relative to carbachol; type: functional, cell-based
Procedure, shortened: as §1, with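 “dark. Agonist was then injected, with fluorescence read at ex 485/em 520 nm for 60 × 0.4 s.” for “dark.”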

P2Y purinoceptor 2 [28] = molecular target: T1, P2Y purinoceptor 2; assay: Agonist activity at N-terminal HA epitope-tagged wild type 4 human P2Y2 receptor expressed in human 1321N1 cells assessed as increase in intracellular calcium level; type: functional, cell-based; procedure, shortened: as §1
[29] = test system: P2Y purinoceptor 2 (Homo sapiens), P41231 [R272A]; assay: Agonist activity at N-terminal HA epitope-tagged human P2Y2 receptor R272A mutant expressed in human 1321N1 cells assessed as increase in intracellular calcium level relative to carbachol; type: functional, cell-based
Procedure, shortened: as §1, with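 “dark. Agonist was then injected, with fluorescence read at ex 485/em 520 nm for 60 × 0.4 s.” for “dark.”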

T1 sequence (P41231 whole entry): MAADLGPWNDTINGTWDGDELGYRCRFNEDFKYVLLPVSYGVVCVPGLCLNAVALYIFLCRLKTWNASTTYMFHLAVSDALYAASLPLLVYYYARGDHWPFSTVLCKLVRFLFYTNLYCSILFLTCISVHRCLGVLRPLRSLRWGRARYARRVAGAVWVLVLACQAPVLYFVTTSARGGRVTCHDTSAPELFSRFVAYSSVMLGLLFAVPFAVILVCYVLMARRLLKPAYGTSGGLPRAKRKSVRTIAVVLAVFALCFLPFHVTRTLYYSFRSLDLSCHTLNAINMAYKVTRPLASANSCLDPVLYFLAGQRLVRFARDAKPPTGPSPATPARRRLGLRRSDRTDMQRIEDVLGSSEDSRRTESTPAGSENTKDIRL
Chain of P2Y purinoceptor 2 (Homo sapiens), P41231 [UNDEFINED MUTATION] (P41231 whole entry, looked up, stated change not applied): as the sequence (P41231 whole entry) above
Chain of P2Y purinoceptor 2 (Homo sapiens, UniProt P41231, Y114A) (P41231 whole entry Y114A): as the sequence (P41231 whole entry) above, with Y114A counted along it
Chain of P2Y purinoceptor 2 (Homo sapiens), P41231 [Y114A] (P41231 whole entry Y114A): as the sequence (P41231 whole entry) above, with Y114A counted along it
Chain of P2Y purinoceptor 2 (Homo sapiens, UniProt P41231, R177A) (P41231 whole entry R177A): as the sequence (P41231 whole entry) above, with R177A counted along it
Chain of P2Y purinoceptor 2 (Homo sapiens), P41231 [R177A] (P41231 whole entry R177A): as the sequence (P41231 whole entry) above, with R177A counted along it
Chain of P2Y purinoceptor 2 (Homo sapiens, UniProt P41231, Y118A) (P41231 whole entry Y118A): as the sequence (P41231 whole entry) above, with Y118A counted along it
Chain of P2Y purinoceptor 2 (Homo sapiens), P41231 [Y118A] (P41231 whole entry Y118A): as the sequence (P41231 whole entry) above, with Y118A counted along it
Chain of P2Y purinoceptor 2 (Homo sapiens, UniProt P41231, R177A/R180A) (P41231 whole entry R177A/R180A): as the sequence (P41231 whole entry) above, with R177A, R180A counted along it
Chain of P2Y purinoceptor 2 (Homo sapiens), P41231 [R177A,R180A] (P41231 whole entry R177A/R180A): as the sequence (P41231 whole entry) above, with R177A, R180A counted along it
Chain of P2Y purinoceptor 2 (Homo sapiens, UniProt P41231, C278S) (P41231 whole entry C278S): as the sequence (P41231 whole entry) above, with C278S counted along it
Chain of P2Y purinoceptor 2 (Homo sapiens), P41231 [C278S] (P41231 whole entry C278S): as the sequence (P41231 whole entry) above, with C278S counted along it
Chain of P2Y purinoceptor 2 (Homo sapiens), P41231 [R180A] (P41231 whole entry R180A): as the sequence (P41231 whole entry) above, with R180A counted along it
Chain of P2Y purinoceptor 2 (Homo sapiens, UniProt P41231, R180A) (P41231 whole entry R180A): as the sequence (P41231 whole entry) above, with R180A counted along it
Chain of P2Y purinoceptor 2 (Homo sapiens, UniProt P41231, S296A) (P41231 whole entry S296A): as the sequence (P41231 whole entry) above, with S296A counted along it
Chain of P2Y purinoceptor 2 (Homo sapiens), P41231 [S296A] (P41231 whole entry S296A): as the sequence (P41231 whole entry) above, with S296A counted along it
Chain of P2Y purinoceptor 2 (Homo sapiens, UniProt P41231, R272A) (P41231 whole entry R272A): as the sequence (P41231 whole entry) above, with R272A counted along it
Chain of P2Y purinoceptor 2 (Homo sapiens), P41231 [R272A] (P41231 whole entry R272A): as the sequence (P41231 whole entry) above, with R272A counted along it
Chain of P2Y purinoceptor 2 (Homo sapiens, UniProt P41231, R194H) (P41231 whole entry R194H): as the sequence (P41231 whole entry) above, with R194H counted along it
Chain of P2Y purinoceptor 2 (Homo sapiens), P41231 [R194H] (P41231 whole entry R194H): as the sequence (P41231 whole entry) above, with R194H counted along it
Chain of P2Y purinoceptor 2 (Homo sapiens), P41231 [Y198A] (P41231 whole entry Y198A): as the sequence (P41231 whole entry) above, with Y198A counted along it
Chain of P2Y purinoceptor 2 (Homo sapiens, UniProt P41231, Y198A) (P41231 whole entry Y198A): as the sequence (P41231 whole entry) above, with Y198A counted along it

In the case of `Nc1ncnc2c1ncn2[C@@H]1O[C@H](COP(=O)(O)OP(=O)(O)OP(=O)(O)O)[C@@H](O)[C@H]1O` [ADENOSINE TRIPHOSPHATE], the EC50 (P2Y purinoceptor 2 [1]) is reported as > 300 µM, the Ratio EC50 [2] is reported as 4 and the EC50 (P2Y purinoceptor 2 [3]) is reported as 0.12 µM. For the same compound, the Ratio EC50 [4] was 3, the EC50 (P2Y purinoceptor 2 [5]) was 0.0301 µM and the EC50 (P2Y purinoceptor 2 [6]) was 11.7 µM. For the same compound, the Efficacy (P2Y purinoceptor 2 [7]) was 92%, the Efficacy (P2Y purinoceptor 2 [8]) was 110% and the Activity (P2Y purinoceptor 2 [9]) was “Dose-dependent effect”. It also gave an Efficacy [10] of 41%, an Efficacy [11] of 104% and an Efficacy [12] of 87%. The Ratio EC50 [13] was 10, the Ratio EC50 [14] was 2 and the EC50 (P2Y purinoceptor 2 [15]) was 0.299 µM. It also gave an EC50 (P2Y purinoceptor 2 [16]) of 0.237 µM, an EC50 (P2Y purinoceptor 2 [17]) of 0.239 µM and an Efficacy [18] of 117%. The EC50 (P2Y purinoceptor 2 [19]) was 0.183 µM, the EC50 (P2Y purinoceptor 2 [20]) was 0.0958 µM and the EC50 (P2Y purinoceptor 2 [21]) was 1 µM. It also gave an Efficacy [22] of 5%, an Efficacy [23] of 126% and an Efficacy [24] of 115%. The EC50 (P2Y purinoceptor 2 [25]) was 0.111 µM, the Efficacy [26] was 130% and the Efficacy [27] was 97%. For the same compound, the EC50 (P2Y purinoceptor 2 [28]) was 0.0631 µM and the Efficacy [29] was 87%.
